Compound activity: PubChem BioAssay, several laboratories
GSTO1 counter – counter-screen for RBBP9 inhibitors: inhibitors of human GSTO1 | recombinant GSTO1, activity-based probe fluorescence polarization | P78417 | AID 1974 | inhibition, % at 5.96 µM | 300,000 compounds, 1.1% hits;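 active = inhibition above the campaign mean inhibition plus 3 SD, cut at about 35% in these data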;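 also: 0% = GSTO1-1 with DMSO and 100% = wells lacking GSTO1-1 enzyme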
DTT redox prof – compounds producing H2O2 with reducing agent – biochemical, NIH compound library profiling, artefact control for MLSCN library redox annotation, primary screen; DTT-dependent redox cycling H2O2, phenol red/HRP absorbance; 100% = 100 µM peroxide control, 0% = buffer; activation, % at 10 µM; 200,000 compounds, 0.03% hits;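 active = activation of at least 50% relative to the plate's high and low controls in the primary single-dose screen; inactive = activation below 50%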;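 also: compound incubated with DTT at 0.8 mM final as the reducing agent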
UBC9 SUMO inh – inhibitors of human SUMOylation (UBC9); AID 2006; inhibition, % at 35 µM; P63279; 290,000 compounds, 0.36% hits; HTRF SUMOylation assay, SAE1/SAE2 + UBC9, in vitro; in the data active = inhibition above about 50%, passing the limit was not always enough
Apaf1 inhib – human Apaf-1 inhibition | inhibition, % at 20 µM | reconstituted apoptosome caspase-3 activity, DEVD-Rh110 fluorescence | 330,000 compounds, 0.71% hits | O14727 | AID 489030; active = inhibition of at least 40% at 20 µM;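 also: plate controls were DMSO wells for no effect and DEVD-CHO caspase inhibitor wells for full effect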
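Medium: Hepes buffer, pH 7.5 / System: biochemical Apaf-1 apoptosome reconstitution / Measured by: Rh110 fluorescence, excitation 480 nm, emission 540 nm / Times: compound with Apaf-1, dATP, procaspase-3 30 min, then 50 min reaction, room temperature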
HKDC1 inhibitor – blocks human hexokinase HKDC1 activity; Q2TB90; recombinant HKDC1, G6PDH/diaphorase resazurin coupled fluorescence; inhibition, % at 20 µM; 340,000 compounds, 0.16% hits; AID 493160;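 active = inhibition above about 35% when tested at 20 µM, limit read from the data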;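 also: plate controls were DMSO wells with enzyme for no effect and DMSO wells lacking enzyme for full effect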
Target sequence (Q2TB90 whole entry, looked up): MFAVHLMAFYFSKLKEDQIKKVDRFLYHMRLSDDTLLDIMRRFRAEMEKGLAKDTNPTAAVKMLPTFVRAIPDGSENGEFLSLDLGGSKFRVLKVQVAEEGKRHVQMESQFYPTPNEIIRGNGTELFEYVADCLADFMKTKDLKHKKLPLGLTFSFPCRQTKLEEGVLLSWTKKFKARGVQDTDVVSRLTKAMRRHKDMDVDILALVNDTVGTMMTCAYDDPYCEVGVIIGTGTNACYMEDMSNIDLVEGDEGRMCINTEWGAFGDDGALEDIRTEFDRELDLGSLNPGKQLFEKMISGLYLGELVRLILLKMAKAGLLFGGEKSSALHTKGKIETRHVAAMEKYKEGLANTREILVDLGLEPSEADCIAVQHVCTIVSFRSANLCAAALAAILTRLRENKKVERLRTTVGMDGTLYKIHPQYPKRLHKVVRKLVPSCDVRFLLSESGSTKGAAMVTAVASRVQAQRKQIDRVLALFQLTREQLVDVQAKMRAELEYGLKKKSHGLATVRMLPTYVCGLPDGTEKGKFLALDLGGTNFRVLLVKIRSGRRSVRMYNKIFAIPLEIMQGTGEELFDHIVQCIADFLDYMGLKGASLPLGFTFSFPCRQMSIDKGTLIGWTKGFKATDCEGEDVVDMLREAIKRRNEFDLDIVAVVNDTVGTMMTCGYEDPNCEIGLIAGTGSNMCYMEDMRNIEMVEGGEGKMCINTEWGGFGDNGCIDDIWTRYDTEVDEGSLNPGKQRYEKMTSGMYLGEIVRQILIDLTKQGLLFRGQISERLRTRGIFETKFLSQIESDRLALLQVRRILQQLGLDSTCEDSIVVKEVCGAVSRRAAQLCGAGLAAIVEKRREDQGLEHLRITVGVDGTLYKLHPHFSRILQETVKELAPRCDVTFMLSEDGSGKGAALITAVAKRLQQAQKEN
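Test system: recombinant HKDC1 (HK5) hexokinase enzyme, produced in-house / Doses: 20 µM test compound, 1% DMSO / Timing: 90 min, room temperature / Detection: G6PDH/diaphorase-coupled fluorescence, 1 mM NADP, 100 µM resazurin, 525/613 nm / Control set: DMSO wells with and without enzyme mix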
Apaf-1 inh conf – confirmation of Apaf-1 inhibitors | reconstituted apoptosome, caspase-3 DEVD-Rh110 fluorescence | 1,800 compounds, 25% hits | inhibition, % at 20 µM | shares compounds with Apaf1 inhib;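 active = mean inhibition of at least 40% at 20 µM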;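 also: plate controls were DMSO wells for no effect and DEVD-CHO caspase inhibitor control wells for full effect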
Rh110 interf inh – counter-screen for Apaf-1 inhibitors: fluorescence interference; shares compounds with Apaf1 inhib; Rh110 fluorescence interference, quenched caspase reaction; activation (fluorescence interference), % at 20 µM; 1,800 tested, under 10 active; AID 504615;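 active = signal rise of 40% or more at 20 µM, treated as a fluorescence artifact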
Apaf1 inh interf – counter-screen for Apaf-1 inhibitors: fluorescence interference, dose response; shares compounds with Apaf1 inhib; fluorescence interference counterscreen, Apaf-1 assay format; IC50, µM; 460 tested, under 10 active; AID 588538; call rule not given here
* marks the source's active call; other numbers are inactive results; x = not tested or not shown; ! = repeats disagree. Compounds with a hit are over-represented: about 1.4% of the library has one in this group of screens.

SMILES	GSTO1 counter	DTT redox prof	UBC9 SUMO inh	Apaf1 inhib	HKDC1 inhibitor	Apaf-1 inh conf	Rh110 interf inh	others
C=CCOc1ccc(/C=C/C(=O)OCC(=O)N(C)CC(=O)Nc2ccccc2Cl)cc1	4	x	x	22	-2	x	x
CCOc1cc2c(C#N)c(N3CCCCC3)nc(N)c2c(N)n1	-5	5	96	97*	19	37	0
c1ccc2c(-c3ccc(OCCN4CCCCC4)cc3)c(-c3ccsc3)sc2c1	x	x	x	59*	0	10	10
COc1cc2c(C#N)c(N3CCOCC3)nc(N)c2c(N)n1	7	0	11	5	2	x	x
CN1/C(=N\O)c2cccc3cccc1c23	13	-1	36	86*	9	20	0
Cc1[nH]n(-c2ccccc2)c(=S)c1C=NCCCN=Cc1c(C)[nH]n(-c2ccccc2)c1=S	-3	0	2	63*	-31	-8	1
CCN(CC)c1nc(N)c2c(N)nc(OC)cc2c1C#N	32	x	x	46*	19	4	1
O=C1C=C(c2ccc(OC(F)(F)F)cc2)C[C@@H](c2ccc(F)cc2)C1	x	x	x	54*	1	18	1
CCN1CCN(Cc2ccc(NC(=O)c3cc(NC(=O)C4=NN(c5ccccc5)C(=O)C4)cc(OC)c3)cc2C(F)(F)F)CC1	-5	x	12	51*	-6	21	12
Cc1ccc(OCC(=O)N(Cc2nnc(-c3ccccc3Cl)o2)C2CC2)cc1C	x	x	x	56*	-1	49*	9	Apaf1 inh interf=>100
CN1CCC[C@@H]1CCNC(=O)c1c(-c2ccc3c(c2)OCO3)noc1-c1ccsc1	x	x	x	40*	-1	11	8
C[C@H](CO)N1C[C@H](C)[C@@H](CN(C)Cc2ccc(Cl)c(Cl)c2)Oc2c(NC(=O)Cc3ccccc3)cccc2C1=O	x	x	x	44*	4	24	2
COc1ccc(NC(=O)C2CC(=O)N(CCc3ccc(F)cc3)C2)c(OC)c1 (configuration not stated)	7	x	7	4	-2	x	x
COc1ccc(/C=N/N2CCN(c3ccc(Cl)cc3)CC2)cc1	5	x	14	-3	-8	x	x
CCOC(=O)C1CCCN(CC(O)COCc2ccccc2OC)C1 (configuration not stated)	8	x	1	6	1	x	x
CCOc1ccc(NS(=O)(=O)c2cc(C(=O)NCCCN3CCOCC3)ccc2C)cc1	x	x	x	65*	3	34	7
CN1C(=O)c2cccc3c(S(N)(=O)=O)ccc1c23	3	x	47	-14	9	x	x
COCCOC(=O)c1c(N)n(CCCN2CCOCC2)c2nc3ccccc3nc12	7	x	33	10	2	x	x
COc1ccc(NC(=O)CSc2nc3c(sc4ccccc43)c(=O)n2CCCN2CCCC2)cc1	2	x	x	35	6	x	x
O=C(c1ccc(Cl)c(S(=O)(=O)N2CCCCCC2)c1)N1CCCC(C(F)(F)F)C1 (configuration not stated)	9	x	x	60*	-7	34	-1
Cc1cccc(C(=O)N(C(=O)c2cccc(C)c2)N(C)C)c1	x	x	x	x	-3	x	x
O=C(COc1ccc2ccc(=O)oc2c1)Nc1ccc(N2CCCCC2)cc1	x	x	x	47*	-6	14	9
CC(C)n1cnc2c(NCc3ccccc3)cc(N[C@H](C)CO)cc21	x	x	x	97*	20	96*	5	Apaf1 inh interf=>100
O=C(COc1ccc(F)cc1)N(Cc1ccco1)C1CCS(=O)(=O)C1 (configuration not stated)	8	x	-4	10	-5	x	x
O=C(CCS(=O)(=O)c1ccc(Br)cc1)NC1CCCCCC1	2	x	8	0	-3	x	x
SMILES	GSTO1 counter	DTT redox prof	UBC9 SUMO inh	Apaf1 inhib	HKDC1 inhibitor	Apaf-1 inh conf	Rh110 interf inh	others
CCOc1cc(/C=C2\C(=O)N(CCC#N)N=C2C)ccc1OCC(N)=O	54*	-2	7	58*	-11	4	-10
CN1/C(=C\C(=O)COC(=O)c2ccc([N+](=O)[O-])o2)C(C)(C)c2ccccc21	8	1	4	56*	-2	6	0
Cc1cc(C)nc(Sc2ccc(C=O)cc2[N+](=O)[O-])n1	22	0	14	1	2	x	x
CCc1cc(S(N)(=O)=O)cc(CC)c1NC(C)=O	6	x	14	-15	-2	x	x
O=C(Nc1ccccc1N1CCCC1)C1CCN(S(=O)(=O)c2cccc(C(F)(F)F)c2)CC1	0	x	x	42*	1	7	15
Cc1ccc(C(=O)N/C(=C\c2ccc(-c3ccccc3[N+](=O)[O-])o2)C(=O)NCCN(C)C)cc1	25	x	18	53*	7	33	2
C=CCn1c(SCC(=O)N(CC)C2CCS(=O)(=O)C2)nnc1-c1ccccc1 (configuration not stated)	x	x	x	61*	-6	36	-7
Fc1ccc(-[n+]2nc(Nc3ccccc3)sc2-c2c3ccccc3cc3ccccc23)cc1	-3	x	-8	42*	4	15	4
COc1ccc(N2CCN(C(CNC(=O)CC(C)(C)C)c3ccc4c(c3)OCO4)CC2)cc1 (configuration not stated)	9	x	-10	4	-7	x	x
COc1ccc(-c2noc(N3CCCC(C(=O)Nc4cc(F)ccc4F)C3)n2)cc1 (configuration not stated)	1	x	-20	-3	-3	x	x
CCN(Cc1ccc(OC)c(F)c1)C(=O)C1CCCO1 (configuration not stated)	-2	x	1	6	-2	x	x
CN=c1scc(-c2ccccc2F)n1/N=C/c1ccc(O)c(O)c1O	x	0	6	x	19	x	x
COc1ccc(C2c3[nH]c4ccccc4c3C[C@H]3C(=O)N(c4ccccc4C(=O)N4CCC[C@H]4C(=O)O)C(=O)N23)cc1 (some centres not stated)	-11	x	2	-3	0	x	x
O=C(COC(=O)c1ccc(Br)o1)NCCc1ccccc1	8	0	-17	-5	-5	x	x
